Source: ChEMBL document CHEMBL4020841, “Structure Guided Lead Generation toward Nonchiral M. tuberculosis Thymidylate Kinase Inhibitors” (J Med Chem, 2018)
pIC50: −log10 of the molar value. Activity calls are given as the source filed them. The calls are words filed in the database; no cut-off is given here.

System: Mycobacterium tuberculosis
Assay: Inhibition of Mycobacterium tuberculosis TMPK expressed in Escherichia coli BLi5 at 0.8 mM using dTMP as substrate in presence of ATP by spectrophotometric based LDH/PK/nucleoside diphosphate kinase enzyme coupled assay

| SMILES | inhibition |
| --- | --- |
| Cc1cn(CC2CCN(Cc3cccc(Oc4ccccc4)c3)CC2)c(=O)[nH]c1=O | inactive |

System: not listed separately
Assay: Inhibition of Mycobacterium tuberculosis TMPK expressed in Escherichia coli BLi5 using dTMP as substrate in presence of ATP by spectrophotometric based LDH/PK/nucleoside diphosphate kinase enzyme coupled assay
In short: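 Wild-type enzyme from pHL50 in E. coli BLi5, purified by Blue-Sepharose then gel filtration. IC50 fit to four-parameter logistic of % inhibition.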

| SMILES | pIC50 |
| --- | --- |
| Cc1cn(C2CCN(Cc3ccc4ccccc4c3)CC2)c(=O)[nH]c1=O | 4.70 |
| Cc1cn(C2CCN(Cc3cc4ccccc4o3)CC2)c(=O)[nH]c1=O | 4.64 |
| Cc1cn(C2CCN(Cc3ccc(Oc4ccccc4)cc3)CC2)c(=O)[nH]c1=O | 4.54 |
| Cc1cn(C2CN(CCCc3cccc(Oc4ccccc4)c3)C2)c(=O)[nH]c1=O | 2.94 |
| Cc1cn(C2CCN(Cc3cnc4ccccc4c3)CC2)c(=O)[nH]c1=O | 4.77 |
| Cc1cn(C2CN(Cc3ccc(Oc4ccccc4)cc3)C2)c(=O)[nH]c1=O | 3.08 |
| Cc1cn(C2CCN(Cc3ccc(C#N)cc3)CC2)c(=O)[nH]c1=O | 4.46 |
| Cc1cn(C2CCN(Cc3ccccc3)CC2)c(=O)[nH]c1=O | 3.86 |
| Cc1cn(C2CCN(Cc3cncc4ccccc34)CC2)c(=O)[nH]c1=O | 4.60 |
| Cc1cn(C2CCN(Cc3cccc(C(=O)O)n3)CC2)c(=O)[nH]c1=O | 3.84 |
| Cc1cn(C2CCN(Cc3ccncc3)CC2)c(=O)[nH]c1=O | 4.31 |
| COc1ccc(CN2CCC(n3cc(C)c(=O)[nH]c3=O)CC2)cc1 | 3.95 |
| Cc1cccc(CN2CCC(n3cc(C)c(=O)[nH]c3=O)CC2)c1 | 4.14 |
| Cc1cn(C2CCN(Cc3cc(Oc4ccccc4)c4ccc(Cl)cc4n3)CC2)c(=O)[nH]c1=O | 5.74 |
| Cc1cn(C2CCN(Cc3ccoc3)CC2)c(=O)[nH]c1=O | 3.60 |
| Cc1cn(C2CCN(Cc3ccco3)CC2)c(=O)[nH]c1=O | 3.94 |
| Cc1cn(C2CCN(Cc3ccccn3)CC2)c(=O)[nH]c1=O | 4.02 |

| SMILES | pIC50 |
| --- | --- |
| Cc1cn(C2CN(CCc3cccc(Oc4ccccc4)c3)C2)c(=O)[nH]c1=O | 2.72 |
| Cc1cn(C2CCN(Cc3ccc(C(=O)O)cc3)CC2)c(=O)[nH]c1=O | 3.85 |
| Cc1cn(C2CCN(Cc3cc4ccccc4cn3)CC2)c(=O)[nH]c1=O | 4.59 |
| Cc1cn(C2CN(Cc3cccc(Oc4ccccc4)c3)C2)c(=O)[nH]c1=O | 3.03 |
| Cc1cn(C2CCN(Cc3ccnc4ccccc34)CC2)c(=O)[nH]c1=O | 4.60 |
| Cc1cn(C2CCN(Cc3ccc(Cl)cc3)CC2)c(=O)[nH]c1=O | 4.40 |
| Cc1ccc(CN2CCC(n3cc(C)c(=O)[nH]c3=O)CC2)cc1 | 3.77 |
| Cc1cn(C2CCN(C(=O)c3cccc(Oc4ccccc4)c3)CC2)c(=O)[nH]c1=O | 3.63 |
| Cc1cn(C2CCN(Cc3cccc(Oc4ccccc4)c3)CC2)c(=O)[nH]c1=O | 5.21 |
| Cc1cn(C2CCN(CC3CCCCC3)CC2)c(=O)[nH]c1=O | 2.95 |
| Cc1cn(CC2CCN(Cc3ccc(Oc4ccccc4)cc3)CC2)c(=O)[nH]c1=O | < 2.70 |
| Cc1cn(C2CCN(CCc3cccc(Oc4ccccc4)c3)CC2)c(=O)[nH]c1=O | 4.96 |
| Cc1cn(C2CCN(C(=O)c3ccc(Oc4ccccc4)cc3)CC2)c(=O)[nH]c1=O | 3.45 |
| Cc1cn(C2CCN(Cc3ccc(N(C)C)cc3)CC2)c(=O)[nH]c1=O | 3.48 |
| Cc1cn(C2CCN(Cc3nccc4ccccc34)CC2)c(=O)[nH]c1=O | 4.57 |
| Cc1cn(C2CCN(Cc3cccnc3)CC2)c(=O)[nH]c1=O | 4.12 |
| Cc1cn(C2CCN(Cc3cccc4ccccc34)CC2)c(=O)[nH]c1=O | 4.42 |
